Screens deposited in PubChem BioAssay by several laboratories.
Sampled rows, rich in hits. Any-hit rate of the full collection: about 2.2%.
Runt-CBFb FRET: Runt domain-CBFb interaction inhibition; 220,000 tested, 0.46% active; inhibition, % at 20 µM; Cerulean-Runt/Venus-CBFb FRET ratio 530/480, 1 h;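 active means inhibition over about 50% at 20 µM in the single-dose screen, limit read from the data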
Target sequence (Q01196 whole entry, looked up, the tested form may be a part): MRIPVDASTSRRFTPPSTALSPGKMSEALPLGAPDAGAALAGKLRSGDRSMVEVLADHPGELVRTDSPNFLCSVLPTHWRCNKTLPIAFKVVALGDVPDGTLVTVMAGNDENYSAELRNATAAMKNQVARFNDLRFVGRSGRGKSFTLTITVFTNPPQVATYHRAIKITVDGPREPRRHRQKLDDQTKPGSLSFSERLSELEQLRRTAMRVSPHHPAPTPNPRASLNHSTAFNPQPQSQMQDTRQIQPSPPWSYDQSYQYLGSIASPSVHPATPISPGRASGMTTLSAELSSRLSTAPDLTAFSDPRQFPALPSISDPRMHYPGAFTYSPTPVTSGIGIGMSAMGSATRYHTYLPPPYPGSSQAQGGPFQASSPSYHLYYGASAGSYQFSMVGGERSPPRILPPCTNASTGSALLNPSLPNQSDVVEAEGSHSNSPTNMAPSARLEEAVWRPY
Target sequence (Q13951 whole entry, looked up, the tested form may be a part): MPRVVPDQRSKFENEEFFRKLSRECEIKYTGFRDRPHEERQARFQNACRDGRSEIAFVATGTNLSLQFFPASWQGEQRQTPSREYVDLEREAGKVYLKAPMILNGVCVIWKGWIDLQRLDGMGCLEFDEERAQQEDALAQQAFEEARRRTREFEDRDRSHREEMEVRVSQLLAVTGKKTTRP
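Measured by: fluorescence energy transfer, 422 nm excitation, 530/480 nm emission; Assay system: Cerulean-Runt domain; Medium: Tris pH 7.5 buffer with BSA; Measure: loss of energy transfer signal; Controls: 5 µM unlabeled CBFb as full-inhibition high control; Incubation: protein complex preformed 1 h, compound exposure 1 h, room temperature, dark.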
Runt-SMMHC FRET: blocks binding of human RUNX1 Runt domain to CBFb-SMMHC | Cerulean-Runt/Venus-CBFb-SMMHC FRET ratio 530/480, 1 h | inhibition, % at 20 µM | 220,000 tested, 0.74% active;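 active means mean inhibition across duplicate retests at 20 µM reaching about 50%, limit read from the data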;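 further: inhibitors lower the FRET ratio by blocking Runt binding to CBFb-SMMHC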
Hck Nef HTS: human Hck-Nef kinase inhibition; P08631; Recombinant Hck-YEEI plus Nef, Z-Lyte FRET kinase assay; inhibition, % at 20 µM; 220,000 tested, 0.68% active; AID 463187;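 active means Hck-Nef kinase inhibition above about 50%, limit read from the data; inactive means inhibition below that limit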
eIF4E 4G PPI: eIF4E/eIF4G interaction inhibition in translation initiation | TR-FRET eIF4E-eIF4GI(517-606) binding, 2 h | inhibition, % at 21.7 µM | 220,000 tested, 0.37% active;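 active means inhibition above about 30%, limit read from the data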
PERK inhibitor: human PERK inhibition, primary cell-based screen; Q9NZJ5; CHO PERK-DD fusion, SEAP luminescence translation reporter; inhibition, % at 5.6 µM; 220,000 tested, 0.17% active; AID 1416;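 active means inhibition above the mean inhibition of all tested compounds plus 3 SD, set separately per screening campaign, cut at about 2.9% in these data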;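 further: PERK kinase domain activated by AP20187 dimerizer at 100 nM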
RanGTP-Impb inh: inhibitors of RanGTP-importin-beta interaction, primary screen, biochemical, FRET, CFP-Ran, YFP-importin-beta, homogeneous; 300,000 tested, 1.1% active; cell-free CFP-Ran/YFP-importin-beta FRET ratio; AID 2216; inhibition, % (no concentration beside the values);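 active means more than half of the replicate wells show a fall in the fluorescence ratio signal beyond about 16%, limit read from the data, passing the limit was not always enough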
Numbers stand for hits; [ ] = another dose, or the depositor's remark.

How did Cc1ccc(C)c(NC(=O)c2nnn(Cc3ccccc3)c2N)c1 do in these assays?
Runt-CBFb FRET: inactive; Runt-SMMHC FRET: inactive; Hck Nef HTS: inactive; eIF4E 4G PPI: inactive; PERK inhibitor: inactive; RanGTP-Impb inh: 168

Results for O=C(Nc1ccc(Cl)cc1)c1ccc(-n2cncn2)c([N+](=O)[O-])c1 ?
Runt-CBFb FRET: inactive; Runt-SMMHC FRET: inactive; Hck Nef HTS: inactive; eIF4E 4G PPI: inactive; PERK inhibitor: inactive; RanGTP-Impb inh: inactive

Results for COc1ccc(-c2nsc(SCC(=O)Nc3cc(C)on3)n2)cc1 ?
Runt-CBFb FRET: inactive; Runt-SMMHC FRET: inactive; Hck Nef HTS: inactive; eIF4E 4G PPI: inactive; PERK inhibitor: inactive; RanGTP-Impb inh: inactive

What do the screens show for `Cc1ccc2cc(C#N)c(N3CCCN(S(=O)(=O)c4ccccc4)CC3)nc2c1`?
Runt-CBFb FRET: inactive; Runt-SMMHC FRET: inactive; Hck Nef HTS: inactive; eIF4E 4G PPI: inactive; PERK inhibitor: inactive; RanGTP-Impb inh: inconclusive

How did N#CC1=C(N)Oc2cc(N)ccc2C1c1ccc(Cl)cc1 (stereo not drawn) do in these assays?
RanGTP-Impb inh: 61

Results for O=C(CCNC(=O)c1ccco1)Nc1ccc(C(F)(F)F)cc1 ?
RanGTP-Impb inh: inactive

Results for COc1ccc(/C=C(/C(=O)c2cccs2)N2C=CC=CC2=C(C#N)C#N)cc1 ?
Runt-CBFb FRET: inactive; Runt-SMMHC FRET: inactive; Hck Nef HTS: inactive; eIF4E 4G PPI: inactive; PERK inhibitor: inactive; RanGTP-Impb inh: 21.8

How did O=c1c2ccccc2sn1-c1cc(S(=O)(=O)N2CCOCC2)ccc1N1CCCC1 do in these assays?
Runt-CBFb FRET: inactive; Runt-SMMHC FRET: inactive; Hck Nef HTS: inactive; eIF4E 4G PPI: 55.6; PERK inhibitor: inactive; RanGTP-Impb inh: inactive

What do the screens show for `CN(C)/C=N/c1nc2nccc(-c3ccc(F)cc3)n2n1`?
Runt-CBFb FRET: inactive; Runt-SMMHC FRET: inactive; Hck Nef HTS: inactive; eIF4E 4G PPI: inactive; PERK inhibitor: inactive; RanGTP-Impb inh: inactive

How did Cc1ccc(Cc2c(C)c(C#N)c3[nH]c4ccccc4n3c2=O)cc1 do in these assays?
Runt-CBFb FRET: inactive; Runt-SMMHC FRET: inactive; Hck Nef HTS: inactive; eIF4E 4G PPI: inactive; PERK inhibitor: inactive; RanGTP-Impb inh: 21

Results for COc1ccc(CNCc2ccncc2)c(OC)c1 ?
RanGTP-Impb inh: inactive

Results for CCN(CC)c1ccc2cc(C(=O)NCc3ccc(F)cc3)c(=N)oc2c1 ?
RanGTP-Impb inh: 99

How did CCCc1nc2cc(CC(=O)OC)ccc2o1 do in these assays?
Runt-CBFb FRET: inactive; Runt-SMMHC FRET: inactive; Hck Nef HTS: inactive; eIF4E 4G PPI: inactive; PERK inhibitor: 3.1; RanGTP-Impb inh: inactive

How did CC1=CC2=NC(=O)/C(=C\c3cccn3CCOc3ccccc3C)C(=N)N2O1 do in these assays?
Runt-CBFb FRET: inactive; Runt-SMMHC FRET: inactive; Hck Nef HTS: inactive; eIF4E 4G PPI: inactive; PERK inhibitor: inactive; RanGTP-Impb inh: inactive

What do the screens show for `Oc1ccc2ccccc2c1CNc1ccc(Br)cc1`?
RanGTP-Impb inh: inactive

How did CCCn1nc(NC(=O)C(C)(C)C)c2cc3cc(OC)ccc3nc21 do in these assays?
RanGTP-Impb inh: 67

What do the screens show for `Cc1cc(OC(C)C(=O)NCc2cccnc2)c2c(C)c(C)c(=O)oc2c1` (stereo not drawn)?
RanGTP-Impb inh: inactive

How did CCCc1c(C)c(C#N)c2nc3ccccc3n2c1NCCCN1CCOCC1 do in these assays?
Runt-CBFb FRET: inactive; Runt-SMMHC FRET: 53.7; Hck Nef HTS: inactive; eIF4E 4G PPI: inactive; PERK inhibitor: inactive; RanGTP-Impb inh: inactive

Results for CCOC(=O)C1=C(N)OC2=C(C(=O)CC(C)(C)C2)C1c1ccccc1OC (stereo not drawn) ?
Runt-CBFb FRET: inactive; Runt-SMMHC FRET: inactive; Hck Nef HTS: inactive; eIF4E 4G PPI: inactive; PERK inhibitor: inactive; RanGTP-Impb inh: inactive

Results for CN(C)/C=C(\C(=O)c1cccc(Cl)c1)c1nnnn1-c1ccccc1 ?
Runt-CBFb FRET: inactive; Runt-SMMHC FRET: inactive; Hck Nef HTS: inactive; eIF4E 4G PPI: inactive; PERK inhibitor: inactive; RanGTP-Impb inh: inactive

What do the screens show for `Cc1c(CCC(=O)O)c(=O)n2c([nH]c3ccccc32)c1C#N`?
Runt-CBFb FRET: inactive; Runt-SMMHC FRET: inactive; Hck Nef HTS: inactive; eIF4E 4G PPI: inactive; PERK inhibitor: inactive; RanGTP-Impb inh: inconclusive

Results for CN1Cc2c(N3CCOCC3)nc(SCc3ccccc3)c(C#N)c2CC1(C)C ?
Runt-CBFb FRET: inactive; Runt-SMMHC FRET: 62; Hck Nef HTS: inactive; eIF4E 4G PPI: inactive; PERK inhibitor: inactive; RanGTP-Impb inh: 27

Results for COc1ccc2cc(C(c3nnnn3C(C)(C)C)N3CCc4ccccc4C3)c(=O)[nH]c2c1 (stereo not drawn) ?
Runt-CBFb FRET: inactive; Runt-SMMHC FRET: inactive; Hck Nef HTS: inactive; eIF4E 4G PPI: inactive; PERK inhibitor: inactive

What do the screens show for `CCCN1CCN(C(=O)CCCNC(=O)Cn2cnc3sc(C)c(C)c3c2=O)CC1`?
Runt-CBFb FRET: inactive; Runt-SMMHC FRET: inactive; Hck Nef HTS: inactive; eIF4E 4G PPI: 36[fluorescence artefact?]; PERK inhibitor: inactive; RanGTP-Impb inh: inactive

Results for Cc1ccnc(N2CCN(c3c4c(c(C#N)c5nc6ccccc6n35)CCC4)CC2)c1 ?
Hck Nef HTS: inactive; PERK inhibitor: inactive

What do the screens show for `OC12CC3C[C@H](C1)C(N1CCOCC1)[C@@H](C3)C2` (stereo partly drawn)?
RanGTP-Impb inh: inactive

What do the screens show for `Cc1ccc(S(=O)(=O)/C(C#N)=C/c2c(N3CCN(C)CC3)nc3ccccn3c2=O)cc1`?
Runt-CBFb FRET: inactive; Runt-SMMHC FRET: inactive; Hck Nef HTS: inactive; eIF4E 4G PPI: inactive; PERK inhibitor: inactive; RanGTP-Impb inh: 65.5

Results for CSc1nsc(SC)c1C(=O)O ?
Runt-CBFb FRET: inactive; Runt-SMMHC FRET: inactive; Hck Nef HTS: inactive; eIF4E 4G PPI: inactive; PERK inhibitor: inactive; RanGTP-Impb inh: inconclusive

What do the screens show for `CCn1c(=O)c(C)nn2c3ccccc3nc12`?
Runt-CBFb FRET: inactive; Runt-SMMHC FRET: inactive; Hck Nef HTS: inactive; eIF4E 4G PPI: inactive; PERK inhibitor: inactive; RanGTP-Impb inh: inactive

What do the screens show for `Cc1sc(NC(=O)COc2ccccc2)c(C#N)c1-c1ccccc1`?
Runt-CBFb FRET: inactive; Runt-SMMHC FRET: inactive; Hck Nef HTS: inactive; eIF4E 4G PPI: inactive; PERK inhibitor: inactive; RanGTP-Impb inh: inactive

How did NC(=O)c1c(NC(=O)c2ccc(F)cc2)sc2c1CCC2 do in these assays?
RanGTP-Impb inh: inactive

Results for N#Cc1nc(-c2ccco2)oc1NCCc1ccccc1 ?
Runt-CBFb FRET: inactive; Runt-SMMHC FRET: inactive; Hck Nef HTS: inactive; eIF4E 4G PPI: inactive; PERK inhibitor: inactive; RanGTP-Impb inh: inactive
